{"data": "Results collected from several papers", "organism": "Staphylococcus aureus", "observed": "microbial growth", "note": "Compare with care: the assays were run in different laboratories."}
{"Structure (SMILES)": "CCOc1ccc(-c2nc3cc(-c4nc5cc(N6CCN(C)CC6)ccc5[nH]4)ccc3[nH]2)cc1", "test": "broth dilution", "system": "33591", "conditions": "24 h", "MIC": "2 to 4 µg/mL"}
{"Structure (SMILES)": "COc1ccc(-c2nc3ccc(C)cc3[nH]2)cc1OC", "test": "broth dilution", "system": "ATCC29213 MSSA", "MIC": "128 µg/mL"}
{"Structure (SMILES)": "CC(C)Oc1c(NC(=O)c2ccc(NC(=O)[C@H](CC(N)=O)NC(=O)c3ccc(NC(=O)c4ccc(C#N)cc4)cc3)cc2)ccc(C(=O)Nc2cc(C(=O)O)n(C)c2)c1O", "system": "ATCC29213", "MIC": "64 µg/mL"}
{"Structure (SMILES)": "C#CCCCCC(=O)N1CCN(c2ccccc2)CC1", "system": "NCTC8325", "MIC": "> 100 µM"}
{"Structure (SMILES)": "O=C(CCc1ccc(O)c(O)c1)NCCCCCCCC[P+](c1ccccc1)(c1ccccc1)c1ccccc1.[Br-]", "test": "broth dilution", "system": "ATCC43300 MRSA", "conditions": "18 h", "MIC": "> 32 µg/mL"}
{"Structure (SMILES)": "NC[C@H]1O[C@H](O[C@H]2[C@H](O)[C@@H](O[C@H]3O[C@H](CO)[C@@H](O)[C@H](N)[C@H]3O)[C@H](N)C[C@@H]2N)[C@H](N)C[C@@H]1O", "system": "156", "conditions": "clinical isolate", "MIC": "12.5 µM"}
{"Structure (SMILES)": "CC(C)Oc1c(NC(=O)c2ccc(NC(=O)[C@H](CC(N)=O)NC(=O)c3cccc(-c4cccc(C#N)c4)c3)cc2)ccc(C(=O)Nc2ccc(C(=O)O)cc2)c1O", "system": "ATCC29213", "MIC": "> 64 µg/mL"}
{"Structure (SMILES)": "C/C=C(\\C)c1cc(O)c(C)c(OC(=O)c2c(C)cc(O)c(Cl)c2O)c1", "test": "broth dilution", "system": "745524", "MIC": "8 µg/mL"}
{"Structure (SMILES)": "O=C(O)CN1C(=O)/C(=C/c2ccc(-c3ccc(N(c4ccccc4)c4ccccc4)cc3)c3ccccc23)SC1=S", "test": "broth dilution", "system": "ATCC43300", "MIC": "1000 µg/mL"}
{"Structure (SMILES)": "Cc1ccc(C)n1-c1ccc(-c2nnc(S)s2)cc1", "test": "broth dilution", "system": "ATCC11632", "conditions": "18 h", "MIC": "1 µg/mL"}
{"Structure (SMILES)": "COc1ccc(-c2cc3c(C)nc(N)nc3n([C@H]3CC[C@H](OCCO)CC3)c2=O)cn1", "system": "NCTC8325", "MIC": "> 30 µM"}
{"Structure (SMILES)": "Cc1ccc2nc(-c3ccc(Cl)c(Cl)c3)[nH]c2c1", "test": "broth dilution", "system": "ATCC29213 MSSA", "MIC": "16 µg/mL"}
{"Structure (SMILES)": "O=C(O)c1cn(C2CC2)c2cc(N3CCNCC3)c(F)cc2c1=O", "MIC": "1.6 µg/mL"}
{"Structure (SMILES)": "CC(C)Oc1c(NC(=O)c2ccc(NC(=O)[C@H](CC(N)=O)NC(=O)c3ccc(NC(=O)c4ccccc4)cc3)cc2)ccc(C(=O)Nc2ccc(C(=O)O)cc2)c1O", "system": "ATCC29213", "MIC": "> 64 µg/mL"}
{"Structure (SMILES)": "O=C(O)CN1C(=O)/C(=C/c2ccc(-c3ccc(N(c4ccccc4)c4ccccc4)cc3)c3ccccc23)NC1=S", "test": "broth dilution", "system": "ATCC43300", "MIC": "> 1000 µg/mL"}
{"Structure (SMILES)": "CCCCCCC#Cc1cncc(-c2nnc(SCc3ccc([N+](=O)[O-])cc3)n2C)c1", "system": "MRSA", "conditions": "drug-resistant strain", "MIC": "≥ 20 µg/mL"}
{"Structure (SMILES)": "O=C1NC(=S)S/C1=C\\c1ccc(-c2ccc(N(c3ccccc3)c3ccccc3)cc2)cc1", "test": "broth dilution", "system": "ATCC6538", "MIC": "500 µg/mL"}
{"Structure (SMILES)": "CCOc1cc(-c2nc3ccccc3[nH]2)ccc1O", "test": "broth dilution", "system": "ATCC29213 MSSA", "MIC": "128 µg/mL"}
{"Structure (SMILES)": "CCOC(=O)/C(C#N)=C(\\O)c1ccc(NC(=O)c2cccs2)cc1", "MIC": "> 128 µg/mL"}
{"Structure (SMILES)": "OC(Cn1cncn1)(Cn1cncn1)c1ccc(F)cc1F", "test": "broth dilution", "system": "MB2865", "MIC": "> 128 µg/mL"}
{"Structure (SMILES)": "C[C@@H](O)[C@H]1C(=O)N2C(C(=O)O)=C(SCCN=CN)C[C@H]12", "system": "MRSA", "MIC": "32 µg/mL"}
{"Structure (SMILES)": "O=C(Nc1ccc(F)cc1)c1ccccc1O", "test": "broth dilution", "system": "ATCC29213", "MIC": "32 µg/mL"}
{"Structure (SMILES)": "CN[C@H](CC(C)C)C(=O)N[C@H]1C(=O)N[C@@H](CC(N)=O)C(=O)N[C@H]2C(=O)N[C@H]3C(=O)N[C@H](C(=O)N[C@H](C(=O)O)c4cc(O)cc(O)c4-c4cc3ccc4O)[C@H](O)c3ccc(c(Cl)c3)Oc3cc2cc(c3O[C@@H]2O[C@H](CO)[C@@H](O)[C@H](O)[C@H]2O[C@H]2C[C@](C)(N)[C@H](O)[C@H](C)O2)Oc2ccc(cc2Cl)[C@H]1O", "test": "broth dilution", "system": "MRSA", "MIC": "0.5 µg/mL"}
{"Structure (SMILES)": "CNC(=O)c1cc(Sc2ccc(NC(=O)Nc3ccc(Cl)c(C(F)(F)F)c3)cc2)ccn1", "system": "NCTC8325", "conditions": "24 h", "MIC": "1 µM"}
{"Structure (SMILES)": "CC1(C)S[C@@H]2[C@H](NC(=O)COc3ccccc3)C(=O)N2[C@H]1C(=O)O", "test": "broth dilution", "system": "MRSA", "conditions": "18 h, clinical isolate", "MIC": "> 128 µg/mL"}
{"Structure (SMILES)": "C[n+]1c(/C=C/c2c[nH]c3ccccc23)cc(/C=C2\\Sc3ccccc3N2CCCN2CCCC2)c2ccccc21.[I-]", "test": "broth dilution", "system": "ATCCBAA44", "MIC": "4 µg/mL"}
{"Structure (SMILES)": "C/C=C(\\C)c1cc(O)c(C)c(OC(=O)c2c(C)c(Cl)c(O)c(Cl)c2O)c1", "test": "broth dilution", "system": "745524", "MIC": "4 µg/mL"}
{"Structure (SMILES)": "Cc1ccc2nc(-c3ccc(Cl)cc3Cl)[nH]c2c1", "test": "broth dilution", "system": "ATCC29213 MSSA", "MIC": "64 µg/mL"}
{"Structure (SMILES)": "CC(=O)NC[C@H]1CN(c2ccc(N3CCOCC3)c(F)c2)C(=O)O1", "test": "broth dilution", "system": "MRSA NRS383 USA200", "conditions": "drug-resistant strain", "MIC": "2 µg/mL"}
{"Structure (SMILES)": "CCOc1ccc(-c2nc3ccccc3[nH]2)cc1", "test": "broth dilution", "system": "ATCC29213 MSSA", "MIC": "256 µg/mL"}
{"Structure (SMILES)": "Cc1ccc(NC(=O)Nc2ccc3c(c2)OC(F)(F)O3)cc1", "system": "NCTC8325", "MIC": "> 100 µM"}
{"Structure (SMILES)": "CC1(C)S[C@@H]2[C@H](NC(=O)[C@H](N)c3ccccc3)C(=O)N2[C@H]1C(=O)O", "test": "broth dilution", "system": "6917", "MIC": "64 µg/mL"}
{"Structure (SMILES)": "O=C1NN=C(N=Cc2ccc(O)cc2O)C1=NNn1c(-c2ccccc2)nc2ccccc2c1=O", "test": "broth dilution", "conditions": "24 h", "MIC": "107 µM"}
{"Structure (SMILES)": "CO[C@H]1/C=C/O[C@@]2(C)Oc3c(C)c(O)c4c(O)c(c(/C=N/N5CCN(C)CC5)c(O)c4c3C2=O)NC(=O)/C(C)=C\\C=C\\[C@H](C)[C@H](O)[C@@H](C)[C@@H](O)[C@@H](C)[C@H](OC(C)=O)[C@@H]1C", "system": "NCTC8325", "MIC": "0.009 to 0.018 µM"}
{"Structure (SMILES)": "CCCN/C(=N/C)c1ccc(NC(=O)c2ccc(C(=O)Nc3ccc(/C(=N\\C)NCCC)cc3)cc2)cc1", "MIC": "16 µg/mL"}
{"Structure (SMILES)": "C[S+]([O-])c1ccc(-c2nc(-c3ccc(F)cc3)c(-c3ccncc3)[nH]2)cc1 (centres unmarked)", "system": "NCTC8325", "MIC": "> 30 µM"}
{"Structure (SMILES)": "C[C@@H](O)[C@H]1C(=O)N2C(C(=O)O)=C(SCCN=CN)C[C@H]12", "test": "broth dilution", "system": "KCTC1621", "conditions": "16 h", "MIC": "8 µM"}
{"Structure (SMILES)": "CNC(=O)c1cc(COc2nnc(Nc3ccc(Cl)cc3)c3ccoc23)ccn1", "system": "NCTC8325", "MIC": "> 30 µM"}
{"Structure (SMILES)": "COc1c(C)c(OC(C)=O)c(C)c(O)c1C(=O)/C=C/c1ccccc1", "test": "broth dilution", "system": "ATCC25923", "MIC": "2500 µg/mL"}
{"Structure (SMILES)": "C=CC(=O)Nc1cccc(Sc2nc(Nc3ccc(N4CCN(C)CC4)cc3)ncc2Cl)c1", "system": "NCTC8325", "MIC": "> 30 µM"}
{"Structure (SMILES)": "CC(C)Oc1c(NC(=O)c2ccc(NC(=O)[C@H](CC(N)=O)NC(=O)c3ccc(NC(=O)c4cccc([N+](=O)[O-])c4)cc3)cc2)ccc(C(=O)Nc2ccc(C(=O)O)cc2)c1O", "system": "ATCC29213", "MIC": "> 64 µg/mL"}
